In brackets after ≈: the same amount, converted by molar mass.
Experiments:
[1] = tested on: Staphylococcus haemolyticus; experiment: Antibacterial activity against Staphylococcus haemolyticus OCC 2223 after 18 hrs; assay type: functional; details: OCC 2223, 18 h
Outline: (§1)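 Broth microdilution in Nutrient Broth No. 2. Ethanol stocks were diluted in broth to 0.01–128 µg/ml for triclosan and 0.25–256 µg/ml for glycosides. Overnight 37°C NB2 cultures were diluted 1 in 10^4 in saline and added to the wells. Plates were incubated at 37°C with OD read every 15 min after agitation. MIC was the lowest concentration giving no OD increase at 18 h.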

[2] = Antibacterial activity against Salmonella enterica subspecies enterica serotype Infantis OCC 2133 after 18 hrs; assay type: functional, Salmonella enterica subsp. enterica serovar Infantis; details: OCC 2133, 18 h
Outline: (§2)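 Broth microdilution in Nutrient Broth No. 2; stocks in ethanol diluted to 0.01–128 µg/ml (triclosan) or 0.25–256 µg/ml (glycosides). Overnight 37 °C NB2 cultures diluted 1 in 10^4 in saline and added to the dilutions. Incubation at 37 °C with agitation, OD read every 15 min; MIC is the lowest concentration preventing any OD rise after 18 h.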

Klebsiella aerogenes = experiment: Antibacterial activity against Klebsiella aerogenes NCTC 8167 after 18 hrs; assay type: functional; details: NCTC 8167, 18 h; outline: as §2
[3] = Antibacterial activity against Salmonella enterica subspecies enterica serotype Indiana OCC 597 after 18 hrs; assay type: functional, Salmonella enterica subsp. enterica serovar Indiana; details: OCC 597, 18 h; outline: as §2
Serratia marcescens = experiment: Antibacterial activity against Serratia marcescens OCC 217 after 18 hrs; assay type: functional; details: OCC 217, 18 h; outline: as §2
Klebsiella pneumoniae = experiment: Antibacterial activity against Klebsiella pneumoniae ATCC 13883 after 18 hrs; assay type: functional; details: ATCC 13883, 18 h; outline: as §2
Staphylococcus aureus [4] = experiment: Antibacterial activity against Staphylococcus aureus OCC 106 after 18 hrs; assay type: functional; details: OCC 106, 18 h; outline: as §2
Enterococcus faecalis = experiment: Antibacterial activity against Enterococcus faecalis ATCC 29212 after 18 hrs; assay type: functional; details: ATCC 29212, 18 h; outline: as §2
Escherichia coli [5] = experiment: Antibacterial activity against Escherichia coli 700728 after 18 hrs; assay type: functional; details: Escherichia coli, 700728, 18 h; outline: as §2
Streptococcus pyogenes = experiment: Antibacterial activity against Streptococcus pyogenes ATCC 19615 after 18 hrs; assay type: functional; details: ATCC 19615, 18 h; outline: as §1
Citrobacter freundii = experiment: Antibacterial activity against Citrobacter freundii 8090 after 18 hrs; assay type: functional; details: Citrobacter freundii, 8090, 18 h; outline: as §2
Staphylococcus aureus [6] = experiment: Antibacterial activity against Staphylococcus aureus ATCC 6538 after 18 hrs; assay type: functional; details: ATCC 6538, 18 h; outline: as §2
Escherichia coli [7] = experiment: Antibacterial activity against Escherichia coli ATCC 8739 after 18 hrs; assay type: functional; details: ATCC 8739, 18 h; outline: as §2
Escherichia coli [8] = experiment: Antibacterial activity against Escherichia coli ATCC 25922 after 18 hrs; assay type: functional; details: ATCC 25922, 18 h; outline: as §2
Escherichia hermannii = experiment: Antibacterial activity against Escherichia hermannii 33650 after 18 hrs; assay type: functional; details: Atlantibacter hermannii, 33650, 18 h; outline: as §2
[9] = Antibacterial activity against Salmonella enterica subspecies enterica serotype Pullorum OCC 273 after 18 hrs; assay type: functional, Salmonella enterica subsp. enterica serovar Pullorum; details: OCC 273, 18 h; outline: as §2
Escherichia coli [10] = experiment: Antibacterial activity against Escherichia coli OCC 122 after 18 hrs; assay type: functional; details: OCC 122, 18 h; outline: as §2
[11] = tested on: Staphylococcus saprophyticus; experiment: Antibacterial activity against Staphylococcus saprophyticus ATCC 15305 after 18 hrs; assay type: functional; details: ATCC 15305, 18 h; outline: as §1
Proteus mirabilis = experiment: Antibacterial activity against Proteus mirabilis ATCC 12453 after 18 hrs; assay type: functional; details: ATCC 12453, 18 h; outline: as §2
[12] = tested on: Staphylococcus epidermidis; experiment: Antibacterial activity against Staphylococcus epidermidis ATCC 12228 after 18 hrs; assay type: functional; details: ATCC 12228, 18 h; outline: as §2
Proteus vulgaris = experiment: Antibacterial activity against Proteus vulgaris OCC 195 after 18 hrs; assay type: functional; details: OCC 195, 18 h; outline: as §2
[13] = tested on: Staphylococcus epidermidis; experiment: Antibacterial activity against Staphylococcus epidermidis ATCC 14990 after 18 hrs; assay type: functional; details: ATCC 14990, 18 h; outline: as §2
Staphylococcus aureus [14] = experiment: Antibacterial activity against Staphylococcus aureus NCTC 13758 after 18 hrs; assay type: functional; details: NCTC 13758, 18 h; outline: as §2
Cronobacter sakazakii = experiment: Antibacterial activity against Cronobacter sakazakii 29544 after 18 hrs; assay type: functional; details: Cronobacter sakazakii, 29544, 18 h; outline: as §2
Streptococcus viridans = experiment: Antibacterial activity against Streptococcus viridans OCC 234 after 18 hrs; assay type: functional; details: OCC 234, 18 h; outline: as §1
Escherichia coli [15] = experiment: Antibacterial activity against Escherichia coli ATCC 35218 after 18 hrs; assay type: functional; details: ATCC 35218, 18 h; outline: as §2
Salmonella enteritidis = experiment: Antibacterial activity against Salmonella enterica subspecies enterica serotype Enteritidis 13076 after 18 hrs; assay type: functional, Salmonella enterica subsp. enterica serovar Enteritidis; details: Salmonella enterica, 13076, 18 h; outline: as §2
Escherichia coli [16] = experiment: Antibacterial activity against Escherichia coli ATCC 10536 after 18 hrs; assay type: functional; details: ATCC 10536, 18 h; outline: as §2
Hafnia alvei = experiment: Antibacterial activity against Hafnia alvei 13337 after 18 hrs; assay type: functional; details: Hafnia alvei, 13337, 18 h; outline: as §2

MIC [2]: 16 to 64 µg/mL (≈ 35.4 to 142 µM) | MIC (Klebsiella aerogenes): 32 µg/mL (≈ 70.8 µM) | MIC [3]: 16 to 64 µg/mL (≈ 35.4 to 142 µM) | MIC (Serratia marcescens): > 256 µg/mL | MIC (Klebsiella pneumoniae): 4 µg/mL (≈ 8.86 µM) | MIC (Staphylococcus aureus [4]): 2 to 8 µg/mL (≈ 4.43 to 17.7 µM) | MIC (Enterococcus faecalis): 256 µg/mL (≈ 567 µM) | MIC (Escherichia coli [5]): 4 to 64 µg/mL (≈ 8.86 to 142 µM) | MIC (Streptococcus pyogenes): 32 µg/mL (≈ 70.8 µM) | MIC (Citrobacter freundii): 64 µg/mL (≈ 142 µM) | MIC (Staphylococcus aureus [6]): 2 to 8 µg/mL (≈ 4.43 to 17.7 µM) | MIC (Escherichia coli [7]): 4 to 64 µg/mL (≈ 8.86 to 142 µM) | MIC (Escherichia coli [8]): 4 to 64 µg/mL (≈ 8.86 to 142 µM) | MIC (Escherichia hermannii): 16 µg/mL (≈ 35.4 µM) | MIC [9]: 16 to 64 µg/mL (≈ 35.4 to 142 µM) | MIC (Escherichia coli [10]): 4 to 64 µg/mL (≈ 8.86 to 142 µM) | MIC [11]: 32 µg/mL (≈ 70.8 µM) | MIC (Proteus mirabilis): 16 µg/mL (≈ 35.4 µM) | MIC [12]: 4 to 8 µg/mL (≈ 8.86 to 17.7 µM) | MIC (Proteus vulgaris): 32 µg/mL (≈ 70.8 µM) | MIC [13]: 4 to 8 µg/mL (≈ 8.86 to 17.7 µM) | MIC (Staphylococcus aureus [14]): 2 to 8 µg/mL (≈ 4.43 to 17.7 µM) | MIC (Cronobacter sakazakii): 128 µg/mL (≈ 283 µM) | MIC (Streptococcus viridans): 128 µg/mL (≈ 283 µM) | MIC (Escherichia coli [15]): 4 to 64 µg/mL (≈ 8.86 to 142 µM) | MIC (Salmonella enteritidis): 16 to 64 µg/mL (≈ 35.4 to 142 µM) | MIC (Escherichia coli [16]): 4 to 64 µg/mL (≈ 8.86 to 142 µM) | MIC (Hafnia alvei): 4 µg/mL (≈ 8.86 µM)
SMILES: OC[C@H]1O[C@H](Oc2cc(Cl)ccc2Oc2ccc(Cl)cc2Cl)[C@@H](O)[C@@H](O)[C@@H]1O
MIC [1]: 8 µg/mL (≈ 17.7 µM)
